Results from PMC3528973 (Bioorganic & medicinal chemistry letters, 2011).
Values after ≈ are worked out from the molar mass of the structure shown. Where two headings read alike, the source gives them in different places.

Tests used:
[1] = Stability/reactivity toward glutathione; assay type: physicochemical
[2] = tested on: BJeLR (expressing HRAS^G12V); conditions: for increase in activity compared to 2a: BJeLR
[3] = tested on: BJeH-LT (isogenic to BJeLR without HRAS^G12V); assay: Cell viability counterscreen in isogenic BJeH-LT cells; assay type: cell-based; conditions: read-out: IC50 BJeH-LT
Procedure, shortened: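 IC50 measured in BJeH-LT cells, the isogenic partner of BJeLR lacking mutant HRAS; each reported value is the mean of experiments run in triplicate.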

[4] = tested on: BJeLR (expressing HRAS^G12V); assay: cells; conditions: read-out: IC50 BJeLR
[5] = tested on: DRD (expressing HRAS^G12V with alternative oncogenic constructs); assay: Cell viability in DRD cells; assay type: cell-based
[6] = tested on: BJeLR (expressing HRAS^G12V); conditions: cited from earlier work

Row | SMILES | activity in the cell assays (in words) [2] | IC50 [3] | IC50 [4] | further results
1 | COc1ccc(N(C(=O)CCl)C(C(=O)NCCc2ccccc2)c2cccs2)cc1Cl (stereo not shown) [Compound 1a] |  |  |  | GSH adduct observed ([1]; 48 hours incubation in PBS/DMSO (1/2) at room temperature, GSH 5 mM): 20%; time in which formation of the GSH adduct was observed ([1]; base (triethylamine) added): 1 h; solubility (Aqueous solubility): < 1 µM
2 | COc1ccc(N(C(=O)CCl)C(C(=O)NCCc2ccccc2)c2nc(C)cs2)cc1Cl (stereo not shown) [Compound 1k] | inactive |  |  | 
3 | COc1ccc(N(C(=O)CCl)C(C(=O)NCS(=O)(=O)c2ccc(C)cc2)c2cccs2)cc1Cl (stereo not shown) [Compound 1q] |  |  |  | solubility (Aqueous solubility): 16 µM (≈ 8.66 µg/mL)
4 | COc1ccc(N(C(=O)CCl)C(C(=O)NCn2nnc3ccccc32)c2cccs2)cc1Cl (stereo not shown) [Compound 1r] |  |  |  | aqueous solubility (in words) (Aqueous solubility; compared to 1a): did not improve solubility
5 | O=C(c1n[nH]cc1[N+](=O)[O-])N1CCN(C(c2ccccc2)c2ccccc2)CC1 [Compound 2h] |  | > 20 µg/mL | > 20 µg/mL | 
6 | Cn1cc([N+](=O)[O-])c(C(=O)N2CCN(C(c3ccccc3)c3ccccc3)CC2)n1 [Compound 2i] |  | > 20 µg/mL | > 20 µg/mL | 
7 | Cn1ncc([N+](=O)[O-])c1C(=O)N1CCN(C(c2ccccc2)c2ccccc2)CC1 [Compound 2j] |  | > 20 µg/mL | > 20 µg/mL | 
8 | O=C(c1cc([N+](=O)[O-])ccn1)N1CCN(C(c2ccccc2)c2ccccc2)CC1 [Compound 2k] | weak inhibitor |  |  | 
9 | Cc1ccc(C(=O)N2CCN(C(c3ccccc3)c3ccccc3)CC2)c([N+](=O)[O-])c1 [Compound 2l] | inactive | > 20 µg/mL | > 20 µg/mL | 
10 | O=C(c1ccc([N+](=O)[O-])o1)N1CCN(C(c2ccccc2)c2ccccc2)CC1 [Compound 2m] | inactive |  | > 20 µg/mL | 
11 | Cc1onc(C(=O)N2CCOCC2)c1[N+](=O)[O-] [Compound 2n] | inactive | > 20 µg/mL | > 20 µg/mL | 
12 | Cc1onc(C(=O)NCc2ccc(F)cc2)c1[N+](=O)[O-] [Compound 2o] | inactive | > 20 µg/mL | > 20 µg/mL | 
13 | CCC(=O)N1CCN(C(=O)c2noc(C)c2[N+](=O)[O-])CC1 [Compound 2p] | inactive | > 20 µg/mL | > 20 µg/mL | 
14 | COc1ccccc1N1CCN(C(=O)c2noc(C)c2[N+](=O)[O-])CC1 [Compound 2q] | inactive | > 20 µg/mL | > 20 µg/mL | 
15 | Cc1onc(C(=O)N2CCN(Cc3ccccc3)CC2)c1[N+](=O)[O-] [Compound 2r] | eliminate activity | > 20 µg/mL | > 20 µg/mL | 
16 | Cc1onc(C(=O)NCCNC(c2ccccc2)c2ccccc2)c1[N+](=O)[O-] [Compound 2t] |  | > 20 µg/mL |  | 
17 | Cc1onc(C(=O)N2CCN(C(c3ccccn3)c3ccccn3)CC2)c1[N+](=O)[O-] [Compound 2u] | inactive | > 20 µg/mL | > 20 µg/mL | 
18 | Cc1onc(C(=O)N2CCN(C(c3ccncc3)c3ccncc3)CC2)c1[N+](=O)[O-] [Compound 2v] | inactive | > 20 µg/mL | > 20 µg/mL | 
19 | Cc1onc(C(=O)N2CCN(C(c3ccc(F)cc3)c3ccc(F)cc3)CC2)c1[N+](=O)[O-] [Compound 2w] |  |  |  | increase in activity compared to 2a [2]: 5 fold
20 | Cc1onc(C(=O)N2CCN(C(c3ccc(Cl)cc3)c3ccc(Cl)cc3)CC2)c1[N+](=O)[O-] [Compound 2y] |  |  |  | selectivity for the DRD vs the BJeH cell line ([5]; DRD (HRAS^G12V) vs BJeH (non expressing HRAS^G12V)): 6 fold; increase in activity compared to the hit compound 2a ([5]; DRD cell line): 16 fold; increase in activity compared to 2a [2]: 14 fold
21 | COC(=O)c1ccc(C2c3[nH]c4ccccc4c3C[C@@H](C(=O)OC)N2C(=O)CCl)cc1 (stereo partly shown) [RSL3] |  |  |  | selectivity vs BJeH-LT ([6]; BJeLR vs BJeH-LT): approximately 8 fold; IC50 ([6]; read-out: IC50 in BJeLR, BJeLR): 100 nM
